From ChEMBL document CHEMBL4673212, “Investigation of synergistic antimicrobial effects of the drug combinations of meropenem and 1,2-benzisoselenazol-3(2H)-one derivatives on carbapenem-resistant Enterobacteriaceae producing NDM-1” (Eur J Med Chem, 2018)

Columns and labels:
L929 [1] = experiment: Cytotoxicity against mouse L929 cells assessed as increase in cell viability at 0.13 to 2 mg/ml measured after 48 hrs by MTT assay relative to control; format: cell-based; conditions: l929, 48 h, dose 0.13-2 mg/ml
Procedure, shortened: (§1)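 MTT assay. HeLa or L929 cells were seeded at 1×10^4/well in DMEM with 10% FBS and grown 12 h at 37 °C. They were exposed to 0.13–2 mg/mL compound (DMSO stock) for 48 h, then given 0.5 mg/mL MTT for 3 h at 37 °C. Formazan was dissolved in DMSO and read at 490 nm. Survival % was blank-corrected against the 0.5% DMSO medium control.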

HeLa [2] = experiment: Cytotoxicity against human HeLa cells assessed as effect on morphological changes at 0.13 to 2 mg/ml by microscopic analysis; format: cell-based; conditions: dose 0.13-2 mg/ml
Procedure, shortened: (§2)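 HeLa and L929 cells were examined by microscopy for morphological change after incubation with compound at the MTT-assay concentrations.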

[3] = target: Metallo-beta-lactamase type 2 (Klebsiella pneumoniae) (UniProt C7C422); experiment: Inhibition of wild type N-terminal His6-tagged Klebsiella pneumoniae NDM-1 expressed in Escherichia coli BL21 assessed as ratio of Kinact/Ki using nitrocefin as substrate measured after 30 mins
Sequence of Metallo-beta-lactamase type 2 (Klebsiella pneumoniae) (C7C422 whole entry, the tested form may be a part): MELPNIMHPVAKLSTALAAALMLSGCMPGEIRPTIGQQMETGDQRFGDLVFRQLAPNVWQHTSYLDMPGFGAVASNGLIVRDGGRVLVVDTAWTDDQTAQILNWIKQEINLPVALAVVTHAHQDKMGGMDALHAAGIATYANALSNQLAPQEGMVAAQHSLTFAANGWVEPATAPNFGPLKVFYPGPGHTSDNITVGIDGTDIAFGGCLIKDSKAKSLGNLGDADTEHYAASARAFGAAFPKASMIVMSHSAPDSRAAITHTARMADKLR
Procedure, shortened: (§3)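 1 nM purified His6-NDM-1 was mixed with varying compound concentrations in 50 mM phosphate buffer ± 50 µM ZnSO4 with BSA. Nitrocefin was added at 7× Km and velocity read at 482 nm, in triplicate. ln(% residual activity) versus incubation time gave kobs, which was fitted hyperbolically against concentration for KI and kinact.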

L929 [4] = experiment: Cytotoxicity against mouse L929 cells assessed as effect on morphological changes at 0.13 to 2 mg/ml by microscopic analysis; format: cell-based; conditions: dose 0.13-2 mg/ml; procedure, shortened: as §2
HeLa [5] = experiment: Cytotoxicity against human HeLa cells assessed as increase in cell viability at 2 mg/ml measured after 48 hrs by MTT assay; format: cell-based; procedure, shortened: as §1
[6] = target: Metallo-beta-lactamase type 2 (Klebsiella pneumoniae) (UniProt C7C422); experiment: Inhibition of wild type N-terminal His6-tagged Klebsiella pneumoniae NDM-1 expressed in Escherichia coli BL21 assessed as inactivation constant using nitrocefin as substrate measured after 30 mins; procedure, shortened: as §3
[7] = target: Metallo-beta-lactamase type 2 (Klebsiella pneumoniae) (UniProt C7C422); experiment: Binding affinity to denatured N-terminal His6-tagged Klebsiella pneumoniae NDM-1 expressed in Escherichia coli BL21 assessed as formation of compound-intact protein complex by measuring molecular weight measured after 20 mins by ESI-MS analysis
Procedure, shortened: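 NDM-1 (20 µM) incubated 20 min with equimolar compound in 20 mM ammonium acetate. Native sample infused by nano-ESI with spray held ~20 min at 150 V. For the denatured sample, an equal volume of acetonitrile with 0.5% formic acid was added before syringe-pump loading at 5 µL/min. Complex formation was read from mass.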

CC(C)(C)OC(=O)NCCn1[se]c2ccccc2c1=O
Activity (L929 [1]): 70%
Activity (HeLa [2]): Non-Toxic
Ratio [3]: 0.067 mM⁻¹ s⁻¹
Activity (L929 [4]): Non-Toxic
Activity (HeLa [5]): Non-Toxic
Kinact [6]: 0.068 min⁻¹
Activity [7]: 26200 Da
